Article PMC5039020 (Journal of Alzheimer's disease : JAD, 2013)
Entries after “also recorded” stand apart in the source; their conditions may differ. Like-named read-outs stand apart in the source and are kept apart here. Blank lines part the entries; values can stand above or below the molecule they belong to.

Tests used:
[1] = tested on: extracellular Aβ42; assay: Extracellular Aβ42 ELISA capture assay in N2a-AβPP695 cell supernatants; format: cell-based; details: for effect on Aftin-5 induced extracellular Aβ42 production: N2a-AβPP695, compound together with 100 μM Aftin-5, 18 h; for effect on extracellular Aβ42 level/production: N2a-AβPP695, compound alone, various concentrations
[2] = tested on: KinomeScan panel of 402/442 kinases; details: 402 kinases; cited from earlier work
[3] = tested on: SH-SY5Y; assay: Cell viability, MTS assay, SH-SY5Y; format: cell-based; details: read-out: IC50, cell viability (MTS assay), viability assessed 24 h later
[4] = tested on: N2a-AβPP695; assay: Cell viability, MTS assay, N2a-AβPP695; format: cell-based; details: for IC50: read-out: IC50, cell viability (MTS assay), N2a-AβPP695, viability assessed 24 h later
[5] = tested on: N2a; assay: Cell viability, MTS assay, N2a; format: cell-based; details: read-out: IC50, cell viability (MTS assay), viability assessed 24 h later
Procedure, shortened: (§1)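 Each line was exposed to increasing concentrations of test compound, and viability was read 24 h later by MTS. 20 μL MTS reagent per 100 μL medium, 3 h at 37°C, 5% CO₂. Absorbance read at 490 and 630 nm. IC50 derived from dose-response curves.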

[6] = tested on: HT22; assay: Cell viability, MTS assay, HT22; format: cell-based; details: read-out: IC50, cell viability (MTS assay); HT22, viability assessed 24 h later
Procedure, shortened: as §1

[7] = tested on: N2a-AβPP695 cells; assay: Electron microscopy, ultrastructure of mitochondria within cells; format: cell-based
[8] = tested on: mitochondria isolated from N2a-AβPP695 cells; assay: Electron microscopy, ultrastructure of isolated mitochondria; details: 100 μM Aftin-5; 50 μM Calcium; 50 μM Calcium + CsA
[9] = tested on: KinomeScan panel of 402/442 kinases; assay: KinomeScan panel; format: binding; details: 10 μM
[10] = Animal toxicity; format: in vivo; details: per os doses up to 150 mg/kg daily for 20 days; data not shown
[11] = tested on: extracellular Aβ38; assay: Extracellular Aβ38 ELISA capture assay in N2a-AβPP695 cell supernatants; format: cell-based; details: for IC50: read-out: IC50 Aβ38, N2a-AβPP695, GSI added 1 h before 100 μM Aftin-5, 18 h; for effect on extracellular Aβ38 level: N2a-AβPP695, compound alone, various concentrations
[12] = tested on: N2a-AβPP695 cells; assay: Autophagy assessment, counting of LC3 foci by immunofluorescence; format: cell-based
Procedure, shortened: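 Cells grown on glass coverslips, fixed in 4% paraformaldehyde, permeabilised with 50 μM digitonin, and stained with a monoclonal anti-LC3 antibody. Images taken with a 40× NA 0.85 objective. LC3 foci counted automatically by image analysis.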

[13] = tested on: N2a-AβPP695 cells; assay: Mitochondrial parameters in cultured cells; format: cell-based
[14] = tested on: extracellular Aβ40; assay: Extracellular Aβ40 ELISA capture assay in N2a-AβPP695 cell supernatants; format: cell-based; details: for IC50: read-out: IC50 Aβ40, N2a-AβPP695, GSI added 1 h before 100 μM Aftin-5, 18 h; for effect on extracellular Aβ40 in Aftin-5 treated cells: N2a-AβPP695, compound together with 100 μM Aftin-5, 18 h; for effect on extracellular Aβ40 level/production: N2a-AβPP695, compound alone, various concentrations
[15] = tested on: intracellular Aβ38, Aβ40, and Aβ42; assay: Intracellular amyloids ELISA capture assay in N2a-AβPP695 cells; format: cell-based
Procedure, shortened: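 2 × 10⁶ N2a-AβPP695 cells per T25 flask in 0.5% FBS medium overnight, then treated for 18 h. Cells washed, scraped into PBS with protease inhibitors, pelleted, lysed in 1% Nonidet P-40, sonicated, and spun at 14,000 rpm for 15 min at 4°C. Lysate supernatant assayed by 6E10-capture sandwich ELISA with biotinylated Aβ38, Aβ40 or Aβ42 antibodies. Values expressed as fold over untreated cells.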

[16] = N2a-AβPP695, dose-response, 18 h

Molecule: Cn1cnc(N)c2ncnc1-2 [3-methyladenine]
effect on Aftin-5 induced extracellular Aβ42 production [1]: did not interfere

Molecule: CN(C)c1ncnc2nc[nH]c12 [Aftin N6DA, N6-dimethylaminopurine]
effect on extracellular Aβ42 level/production ([1]; 18 h): inactive

Molecule: CCC(CO)Nc1nc(N(C)Cc2ccccc2)c2ncn(C(C)C)c2n1 (centres unmarked) [Aftin-4, N^6-methyl-roscovitine]
interaction with kinases (KinomeScan) [2]: no significant interaction
effect on extracellular Aβ42 level/production ([1]; 18 h): bell-shaped
IC50 [3]: 106 µM
IC50 [4]: 90 µM
IC50 [5]: 100 µM
IC50 [6]: 74 µM

Molecule: CC[C@H](CO)Nc1nc(N(C)c2ccccc2)c2ncn(C(C)C)c2n1 [Aftin-5]
ultrastructure of mitochondria within cells, 6 h ([7]; 100 μM, 6 h): little detectable effects
ultrastructure of mitochondria within cells, 24 h ([7]; 100 μM, 24 h, reversible upon washing): partial mitochondrial swelling without disruption of cristae
ultrastructure of isolated mitochondria (swelling, cristae remodeling) [8]: did not induce any swelling or cristae remodeling
interaction with kinases (KinomeScan) [9]: no interaction with any of the kinases
animal toxicity [10]: little
decrease of Aβ38 level [11, 16]: > 70%
time after addition at which Aβ42 production reached a plateau ([1]; N2a-AβPP695, 100 μM Aftin-5): about 12 h
effect on extracellular Aβ42 level/production ([1]; 18 h): linear up to the highest dose tested
increase of Aβ42 production (up to) [1, 16]: > 900%
IC50 [3]: 180 µM
effect on rapamycin-induced autophagy [12]: Neither Aftin-5 nor its inactive analog compound (2) impaired rapamycin-induced autophagy
mitochondrial parameters at the cellular level, control vs treated cells [13]: essentially undistinguishable
global respiration functions ([13]; 24 h): slight inhibition
maximum increase of Aβ40 level [14, 16]: 40%
IC50 [4]: 150 µM
cytotoxic effects on cells ([4]; up to 100 μM, or longest exposure 6 days, data not shown): did not show any cytotoxic effects; also recorded: little cell toxicity
IC50 [5]: 178 µM
effect on levels of intracellular Aβ38, Aβ40, and Aβ42 ([15]; N2a-AβPP695, 100 μM Aftin-5, 18 h): did not modify
IC50 [6]: 194 µM

IC50 [11]: 0.088 µM
IC50 [14]: 0.056 µM
Molecule: C[C@H](c1ccc(F)cc1CCCC(=O)O)N(c1cc(F)ccc1F)S(=O)(=O)c1ccc(Cl)cc1 [BMS 299897]

IC50 [11]: 0.112 µM
IC50 [14]: 0.062 µM
Molecule: C[C@H](NC(=O)Cc1cc(F)cc(F)c1)C(=O)NC(C(=O)OC(C)(C)C)c1ccccc1 (some centres unmarked) [DAPT]
effect on extracellular Aβ38 / Aftin-5 induced Aβ38 down-regulation ([11]; N2a-AβPP695, compound together with 100 μM Aftin-5, 18 h): down-regulated
effect on Aftin-5 induced extracellular Aβ42 production [1]: down-regulated
effect on extracellular Aβ40 in Aftin-5 treated cells [14]: down-regulated
effect on levels of intracellular amyloids ([15]; N2a-AβPP695, 1 μM compound in presence of 100 μM Aftin-5, 18 h): but not that of intracellular amyloids

ultrastructure of isolated mitochondria (swelling, cristae remodeling) [8]: strong swelling
Molecule: [Ca+2] [calcium]

Molecule: C[C@H](CS)C(=O)N1CCC[C@H]1C(=O)O [captopril]
effect on extracellular Aβ38 level ([11]; 18 h): no effects
effect on extracellular Aβ42 level/production ([1]; 18 h): no effects
effect on extracellular Aβ40 level/production ([14]; 18 h): no effects

Molecule: CN(Cc1ccccc1)c1nc(N)nc2[nH]cnc12 [compound (2)]
effect on extracellular Aβ42 level/production ([1]; 18 h): inactive
effect on rapamycin-induced autophagy [12]: Neither Aftin-5 nor its inactive analog compound (2) impaired rapamycin-induced autophagy

Molecule: COc1cccc2c1C(=O)c1c(O)c3c(c(O)c1C2=O)C[C@@](O)(C(=O)CO)C[C@@H]3O[C@H]1C[C@H](N)[C@H](O)[C@H](C)O1 [doxorubicin]
ultrastructure of mitochondria within cells, positive control ([7]; 5 μM doxorubicin): altered the structure of cristae and induced cell death

Molecule: CC(C)C[C@H](NP(=O)(O)O[C@@H]1O[C@@H](C)[C@H](O)[C@@H](O)[C@H]1O)C(=O)N[C@@H](Cc1c[nH]c2ccccc12)C(=O)O [phosphoramidon]
effect on extracellular Aβ38 level ([11]; 18 h): no effects
effect on extracellular Aβ42 level/production ([1]; 18 h): no effects
effect on extracellular Aβ40 level/production ([14]; 18 h): no effects

Molecule: C[C@H](N[C@@H](CCc1ccccc1)C(=O)O)C(=O)N1Cc2ccccc2C[C@H]1C(=O)O [quinaprilat]
effect on extracellular Aβ38 level ([11]; 18 h): no effects
effect on extracellular Aβ42 level/production ([1]; 18 h): no effects
effect on extracellular Aβ40 level/production ([14]; 18 h): no effects

Molecule: CO[C@H]1C[C@@H]2CC[C@@H](C)[C@@](O)(O2)C(=O)C(=O)N2CCCC[C@H]2C(=O)O[C@H]([C@H](C)C[C@@H]2CC[C@@H](O)[C@H](OC)C2)CC(=O)[C@H](C)/C=C(\C)[C@@H](O)[C@@H](OC)C(=O)[C@H](C)C[C@H](C)/C=C/C=C/C=C/1C [rapamycin]
effect on Aftin-5 induced extracellular Aβ42 production [1]: did not prevent
autophagy, LC3 foci, compound alone [12]: accumulation of LC3 foci

Molecule: CC[C@H](CO)Nc1nc(NCc2ccccc2)c2ncn(C(C)C)c2n1 [roscovitine, (R)-Roscovitine]
effect on extracellular Aβ42 level/production ([1]; 18 h): little effect

Molecule: O=C(O)CNC(=O)C(CS)Cc1ccccc1 (centres unmarked) [thiorphan]
effect on extracellular Aβ38 level ([11]; 18 h): no effects
effect on extracellular Aβ42 level/production ([1]; 18 h): no effects
effect on extracellular Aβ40 level/production ([14]; 18 h): no effects

Molecule: β-secretase inhibitor IV
effect on Aftin-5 induced extracellular Aβ42 production [1]: inhibited production
effect on extracellular Aβ40 in Aftin-5 treated cells [14]: inhibited production
